Source: ChEMBL document CHEMBL3243961, “Synthesis and biological activity of 8-arylergolines” (1977)
Active and inactive are the calls of the source. The rule behind the calls is not given here.

Experiments:
Rattus norvegicus [1] = species on record: Rattus norvegicus; experiment: Oxytocic activity in rat uterus smooth muscle up to 10 ug/ml; type: functional, tissue-based; conditions: Muscle tissue
Rattus norvegicus [2] = experiment: Decrease in prolactin level in rat serum at 1 mg, ip by radioimmunoassay; type: functional
Procedure, shortened: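 Rats received test compound ip at 1 mg per rat. Serum prolactin was then measured by radioimmunoassay, and the result was expressed as the percent drop in serum prolactin.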

[3] = biological target: T1, Adrenergic receptor alpha (Rattus norvegicus) (UniProt P15823+P23944+P43140+P22086+P19328+P22909); experiment: Blockade of alpha-adrenoceptor in rat aorta assessed as rightward shift in norepinephrine dose response curve; type: tissue-based
[4] = biological target: Serotonin (5-HT) receptor (Rattus norvegicus) (UniProt P35563+P35365+P32305+P31388+Q9JJ16+P28564+P30994+Q62758+P08909+P14842+P30940+P35364+P19327+P28565); experiment: Inhibition of 5-HT receptor in rat stomach fundus relative to methysergide; type: tissue-based
Rattus norvegicus [5] = experiment: Antidepressant activity in rat assessed as antimuricidal activity at 10 mg/kg, ip; type: functional, organism-based; design: dose 10 mg/kg
Procedure, shortened: (§1)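 Rats screened in an antimuricidal (mouse-killing) test, used as a possible indicator of antidepressant activity.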

Rattus norvegicus [6] = experiment: Antidepressant activity in rat assessed as antimuricidal activity at 0.625 mg/kg, ip; type: functional, organism-based; design: dose 0.625 mg/kg
[7] = biological target: T1, Adrenergic receptor alpha (Rattus norvegicus); experiment: Blockade of alpha-adrenoceptor in rat aorta; type: tissue-based
Rattus norvegicus [8] = experiment: Antidepressant activity in rat assessed as antimuricidal activity at 5 mg/kg, ip; type: functional, organism-based; design: dose 5 mg/kg; procedure, shortened: as §1
Rattus norvegicus [9] = experiment: Decrease in prolactin level in rat serum at 10 ug, ip by radioimmunoassay; type: functional
Rattus norvegicus [10] = experiment: Antidepressant activity in rat assessed as antimuricidal activity at 20 mg/kg, ip; type: functional, organism-based; design: dose 20 mg/kg; procedure, shortened: as §1

CN1CC(c2ccc(Cl)cc2)C=C2c3cccc4c3[C@@H](CN4)C[C@H]21 (stereo partly drawn)
Activity (Rattus norvegicus [1]): inactive

CN1C[C@H](c2ccc3c(c2)OCO3)C=C2c3cccc4[nH]cc(c34)C[C@H]21
Activity (Rattus norvegicus [1]): inactive
inhibition (Rattus norvegicus [2]): inactive
fold change (FC) [3]: 2
5-HT antagonist potency relative to methysergide [4]: 50%
Activity (Rattus norvegicus [5]): Active

CN1CCC=C2c3cccc4[nH]cc(c34)CC21 (racemic)
Activity (Rattus norvegicus [6]): Active

CN1C[C@@H](c2ccccc2)C=C2c3cccc4c3[C@@H](CN4)C[C@H]21
Activity (Rattus norvegicus [1]): inactive

Cc1ccc([C@@H]2C=C3c4cccc5c4[C@@H](CN5)C[C@H]3N(C)C2)cc1
Activity (Rattus norvegicus [1]): inactive

COc1ccc([C@@H]2C=C3c4cccc5[nH]cc(c45)C[C@H]3N(C)C2)cc1.O=C(O)/C=C\C(=O)O
inhibition [7]: Active
Activity (Rattus norvegicus [1]): inactive
inhibition (INH) (Rattus norvegicus [2]): 81%
5-HT antagonist potency relative to methysergide [4]: 100%
Activity (Rattus norvegicus [5]): Active

COc1ccc([C@@H]2C=C3c4cccc5c4[C@@H](CN5)C[C@H]3N(C)C2)cc1
Activity (Rattus norvegicus [1]): inactive

CN1C[C@H](c2ccccc2)C=C2c3cccc4c3[C@@H](CN4)C[C@H]21
Activity (Rattus norvegicus [1]): inactive

CN1C[C@H](c2ccccc2)C=C2c3cccc4[nH]cc(c34)C[C@H]21.O=C(O)/C=C\C(=O)O
Activity (Rattus norvegicus [1]): inactive
inhibition (INH) (Rattus norvegicus [2]): 71%
Activity (Rattus norvegicus [8]): Active
fold change (FC) [3]: 2
5-HT antagonist potency relative to methysergide [4]: 50%

CN1C[C@H](c2ccc3c(c2)OCO3)C=C2c3cccc4c3[C@@H](CN4)C[C@H]21
Activity (Rattus norvegicus [1]): inactive

CN1C[C@@H](c2ccc3c(c2)OCO3)C=C2c3cccc4c3[C@@H](CN4)C[C@H]21
Activity (Rattus norvegicus [1]): inactive

Cc1ccc([C@H]2C=C3c4cccc5c4[C@@H](CN5)C[C@H]3N(C)C2)cc1
Activity (Rattus norvegicus [1]): inactive

CC(C)[C@H]1C(=O)N2CCC[C@H]2[C@]2(O)O[C@](NC(=O)[C@@H]3C=C4c5cccc6[nH]cc(c56)C[C@H]4N(C)C3)(C(C)C)C(=O)N12 [ERGOCORNINE]
inhibition (INH) (Rattus norvegicus [9]): 60%

CN1CC(c2ccc(O)cc2)C=C2c3cccc4c3[C@@H](CN4)C[C@H]21 (stereo partly drawn)
Activity (Rattus norvegicus [1]): inactive

CN1C[C@@H](c2ccccc2)C=C2c3cccc4[nH]cc(c34)C[C@H]21.O=C(O)/C=C\C(=O)O
inhibition [7]: Active
Activity (Rattus norvegicus [1]): inactive
Activity (Rattus norvegicus [10]): inactive
inhibition (INH) (Rattus norvegicus [2]): 88%
5-HT antagonist potency relative to methysergide [4]: 10%

COc1ccc([C@H]2C=C3c4cccc5c4[C@@H](CN5)C[C@H]3N(C)C2)cc1
Activity (Rattus norvegicus [1]): inactive

Cc1ccc([C@@H]2C=C3c4cccc5[nH]cc(c45)C[C@H]3N(C)C2)cc1
Activity (Rattus norvegicus [1]): inactive
